Laboratory results taken from ChEMBL document CHEMBL1147176, “Synthesis of S-dialkylarsino-3-mercapto-1,2-propanediols and evaluation of their anticancer activity” (2007).

Experiments:
Type in all cases: functional
A549 = test: Anticancer activity against human A549/ATCC cells assessed as growth inhibition
Method in brief: (§1)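 NCI in vitro disease-oriented human tumor cell screen, about 60 lines. Growth inhibition read as pGI50, the -log of the molar concentration inhibiting 50% net cell growth. A mean graph midpoint is the arithmetic mean over all tested lines. Where the effect was not reached within the concentration interval, the highest tested concentration was used.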

Malme-3M = test: Anticancer activity against human MALME3M cells assessed as growth inhibition; method in brief: as §1
SW-620 = test: Anticancer activity against human SW620 cells assessed as growth inhibition; method in brief: as §1
DU-145 = test: Anticancer activity against human DU145 cells assessed as growth inhibition; method in brief: as §1
HT-29 = test: Anticancer activity against human HT29 cells assessed as growth inhibition; method in brief: as §1
HOP-92 = test: Anticancer activity against human HOP92 cells assessed as growth inhibition; method in brief: as §1
EKVX = test: Anticancer activity against human EKVX cells assessed as growth inhibition; method in brief: as §1
HOP-62 = test: Anticancer activity against human HOP62 cells assessed as growth inhibition; method in brief: as §1
T47D = test: Anticancer activity against human T47D cells assessed as growth inhibition; method in brief: as §1
TK-10 = test: Anticancer activity against human TK10 cells assessed as growth inhibition; method in brief: as §1
786-0 = test: Anticancer activity against human 786-0 cells assessed as growth inhibition; details: read-out: Log LC50 (the source's name) (converted); method in brief: as §1
OVCAR-8 = test: Anticancer activity against human OVCAR8 cells assessed as growth inhibition; method in brief: as §1
NCI-H226 = test: Anticancer activity against human NCI-H226 cells assessed as growth inhibition; method in brief: as §1
MCF7 = test: Anticancer activity against human MCF7 cells assessed as growth inhibition; method in brief: as §1
UO-31 = test: Anticancer activity against human UO31 cells assessed as growth inhibition
Method in brief: (§2)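 The value is GI50, the molar concentration causing 50% inhibition of net cell growth, reported as pGI50 (−log molar).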

SK-OV-3 = test: Anticancer activity against human SK-OV3 cells assessed as growth inhibition; method in brief: as §1
SR = test: Anticancer activity against human SR cells assessed as growth inhibition; method in brief: as §1
SF-295 = test: Anticancer activity against human SF295 cells assessed as growth inhibition; method in brief: as §1
CCRF-CEM = test: Anticancer activity against human CCRF-CEM cells assessed as growth inhibition; method in brief: as §1
SN12C = test: Anticancer activity against human SN12C cells assessed as growth inhibition; method in brief: as §1
OVCAR-5 = test: Anticancer activity against human OVCAR5 cells assessed as growth inhibition; method in brief: as §1
MOLT-4 = test: Anticancer activity against human MOLT4 cells assessed as growth inhibition; method in brief: as §1
A498 = test: Anticancer activity against human A498 cells assessed as growth inhibition; method in brief: as §1
SF-539 = test: Anticancer activity against human SF539 cells assessed as growth inhibition; method in brief: as §1
CAKI-1 = test: Anticancer activity against human CAKI1 cells assessed as growth inhibition; method in brief: as §1
MDA-MB-435 = test: Anticancer activity against human MDA-MB435 cells assessed as growth inhibition; method in brief: as §1
RPMI-8226 = test: Anticancer activity against human RPMI8226 cells assessed as growth inhibition; method in brief: as §1
ACHN = test: Anticancer activity against human ACHN cells assessed as growth inhibition; method in brief: as §1
[1] = Anticancer activity against human HS 578T cells assessed as growth inhibition; method in brief: as §1
K562 = test: Anticancer activity against human K562 cells assessed as growth inhibition; method in brief: as §1
SK-MEL-28 = test: Anticancer activity against human SK-MEL-28 cells assessed as growth inhibition; method in brief: as §1
OVCAR-3 = test: Anticancer activity against human OVCAR-3 cells assessed as growth inhibition; method in brief: as §1
U-251 = test: Anticancer activity against human U251 cells assessed as growth inhibition; method in brief: as §2
HCT-116 = test: Anticancer activity against human HCT116 cells assessed as growth inhibition; method in brief: as §1
RXF 393 = test: Anticancer activity against human RXF393 cells assessed as growth inhibition; method in brief: as §1
NCI-H322M = test: Anticancer activity against human NCI-H322M cells assessed as growth inhibition; method in brief: as §1
NCI/ADR-RES = test: Anticancer activity against human NCI/ADR-RES cells assessed as growth inhibition; method in brief: as §1
M14 = test: Anticancer activity against human M14 cells assessed as growth inhibition; method in brief: as §1
SNB-19 = test: Anticancer activity against human SNB19 cells assessed as growth inhibition; method in brief: as §1
KM12 = test: Anticancer activity against human KM12 cells assessed as growth inhibition; method in brief: as §1
OVCAR-4 = test: Anticancer activity against human OVCAR4 cells assessed as growth inhibition; method in brief: as §1
IGROV-1 = test: Anticancer activity against human IGROV1 cells assessed as growth inhibition; method in brief: as §1
NCI-H23 = test: Anticancer activity against human NCI-H23 cells assessed as growth inhibition; method in brief: as §1
SF-268 = test: Anticancer activity against human SF268 cells assessed as growth inhibition; method in brief: as §1
HL-60 = test: Anticancer activity against human HL60(TB) cells assessed as growth inhibition; method in brief: as §1
BT-549 = test: Anticancer activity against human BT549 cells assessed as growth inhibition; method in brief: as §1
NCI-H460 = test: Anticancer activity against human NCI-H460 cells assessed as growth inhibition; method in brief: as §1
COLO 205 = test: Anticancer activity against human COLO 205 cells assessed as growth inhibition; method in brief: as §1
HCC 2998 = test: Anticancer activity against human HCC2998 cells assessed as growth inhibition; method in brief: as §1
HCT-15 = test: Anticancer activity against human HCT15 cells assessed as growth inhibition; method in brief: as §1
PC-3 = test: Anticancer activity against human PC3 cells assessed as growth inhibition; method in brief: as §1
NCI-H522 = test: Anticancer activity against human NCI-H522 cells assessed as growth inhibition; method in brief: as §1
[2] = read-out: Log LC50 (the source's name) (converted)

C[As](C)SCC(COC(=O)C(Cl)c1ccccc1)OC(=O)C(Cl)c1ccccc1 (configuration not stated)
GI50 (A549): 3.72 µM
CC50 (A549; [2]): > 100 µM
GI50 (Malme-3M): 0.0398 µM
CC50 (Malme-3M; [2]): 3.39 µM
GI50 (SW-620): 0.617 µM
CC50 (SW-620; [2]): > 100 µM
GI50 (DU-145): 4.27 µM
CC50 (DU-145; [2]): 58.9 µM
GI50 (HT-29): 0.813 µM
CC50 (HT-29; [2]): > 100 µM
GI50 (HOP-92): 0.162 µM
CC50 (HOP-92; [2]): 40.7 µM
GI50 (EKVX): 10.5 µM
CC50 (EKVX; [2]): > 100 µM
GI50 (HOP-62): 4.37 µM
CC50 (HOP-62; [2]): 40.7 µM
GI50 (T47D): 5.89 µM
CC50 (T47D; [2]): 60.3 µM
GI50 (TK-10): 0.112 µM
CC50 (TK-10; [2]): 2.69 µM
CC50 (786-0): 25.1 µM
GI50 (OVCAR-8): 4.07 µM
CC50 (OVCAR-8; [2]): > 100 µM
GI50 (NCI-H226): 26.9 µM
CC50 (NCI-H226; [2]): 67.6 µM
GI50 (MCF7): 0.372 µM
CC50 (MCF7; [2]): 67.6 µM
GI50 (UO-31): 5.37 µM
CC50 (UO-31; [2]): > 100 µM
GI50 (SK-OV-3): 0.646 µM
CC50 (SK-OV-3; [2]): > 100 µM
GI50 (SR): 1.41 µM
CC50 (SR; [2]): > 100 µM
GI50 (SF-295): 3.63 µM
CC50 (SF-295; [2]): 43.7 µM
GI50 (CCRF-CEM): 0.302 µM
CC50 (CCRF-CEM; [2]): 32.4 µM
GI50 (SN12C): 2.45 µM
CC50 (SN12C; [2]): 67.6 µM
GI50 (OVCAR-5): 3.55 µM
CC50 (OVCAR-5; [2]): 37.2 µM
GI50 (MOLT-4): 0.347 µM
CC50 (MOLT-4; [2]): > 100 µM
GI50 (A498): 5.5 µM
CC50 (A498; [2]): 57.5 µM
GI50 (SF-539): 3.63 µM
CC50 (SF-539; [2]): > 100 µM
GI50 (CAKI-1): 0.347 µM
CC50 (CAKI-1; [2]): 30.2 µM
GI50 (MDA-MB-435): 0.209 µM
CC50 (MDA-MB-435; [2]): 28.8 µM
GI50 (RPMI-8226): 0.316 µM
CC50 (RPMI-8226; [2]): > 100 µM
GI50 (ACHN): 0.759 µM
CC50 (ACHN; [2]): 38.9 µM
GI50 [1]: 6.17 µM
CC50 [1, 2]: > 100 µM
GI50 (K562): 0.0372 µM
CC50 (K562; [2]): 5.37 µM
GI50 (SK-MEL-28): 0.603 µM
GI50 (OVCAR-3): 0.178 µM
CC50 (OVCAR-3; [2]): 3.24 µM
GI50 (U-251): 6.31 µM
CC50 (U-251; [2]): > 100 µM
GI50 (HCT-116): 0.407 µM
CC50 (HCT-116; [2]): 4.9 µM
GI50 (RXF 393): 0.363 µM
CC50 (RXF 393; [2]): 36.3 µM
GI50 (NCI-H322M): 1.66 µM
CC50 (NCI-H322M; [2]): 32.4 µM
GI50 (NCI/ADR-RES): 2.04 µM
CC50 (NCI/ADR-RES; [2]): 32.4 µM
GI50 (M14): 0.603 µM
CC50 (M14; [2]): 34.7 µM
GI50 (SNB-19): 11.5 µM
CC50 (SNB-19; [2]): 85.1 µM
GI50 (KM12): 1.2 µM
CC50 (KM12; [2]): 30.9 µM
GI50 (OVCAR-4): 1.26 µM
CC50 (OVCAR-4; [2]): > 100 µM
GI50 (IGROV-1): 4.47 µM
CC50 (IGROV-1; [2]): > 100 µM
GI50 (NCI-H23): 0.741 µM
CC50 (NCI-H23; [2]): 22.9 µM
GI50 (SF-268): 3.16 µM
CC50 (SF-268; [2]): 56.2 µM
GI50 (HL-60): 0.162 µM
CC50 (HL-60; [2]): 8.51 µM
GI50 (BT-549): 2.45 µM
CC50 (BT-549; [2]): 64.6 µM
GI50 (NCI-H460): 5.75 µM
CC50 (NCI-H460; [2]): 79.4 µM
GI50 (COLO 205): 0.363 µM
CC50 (COLO 205; [2]): > 100 µM
GI50 (HCC 2998): 1.55 µM
CC50 (HCC 2998; [2]): 8.13 µM
GI50 (HCT-15): 0.38 µM
CC50 (HCT-15; [2]): > 100 µM
GI50 (PC-3): 0.55 µM
CC50 (PC-3; [2]): 47.9 µM
GI50 (NCI-H522): 0.457 µM
CC50 (NCI-H522; [2]): > 100 µM
